UHRF1 MBD2 ctr: human UHRF1 methylated DNA binding inhibitors; Q96T88; UHRF1 binding to methylated oligo, TR-FRET; 0.75% of 370,000 active; inhibition, % at 4.4 µM; in the data active = inhibition above about 21%;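 note: UHRF1 SRA domain binding a hemimethylated CpG hairpin DNA probe; 0% = median of test compound wells and 100% = reference inhibitor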
rCAG RNA binder: r(CAG) repeat RNA binding; inhibition, % at 3 µM; AID 651821; TO-PRO-1 dye displacement fluorescence; 1.3% of 370,000 active;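 active = inhibition above the plate cutoff, the mean of all test compounds on that plate plus 3 SD, cut at about 35% in these data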;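 note: 0% = DMSO alone and 100% = 100 µM mitoxantrone as full dye displacement; higher means more dye released from RNA so lower well fluorescence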
LEDGF integ inh: blocks HIV-1 LEDGF/p75-dependent DNA integration | TR-FRET IN-LEDGF/p75 DNA integration, Eu/Cy5 | inhibition, % at 3.7 µM | 0.64% of 370,000 active | AID 743269;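 active = inhibition above the screen-wide mean plus 3 SD, cut at about 13% in these data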;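 note: signal is the Cy5 over europium emission ratio at 671 and 618 nm; 0% = plate median of compound wells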
MBD2 DNA inh: inhibitors of human MBD2 binding to methylated oligonucleotide; AID 686964; 0.31% of 370,000 active; inhibition, % at 4.4 µM; TR-FRET; Q9UBB5; in the data active = inhibition above about 13%
CSN deneddyl inh: CSN deneddylation inhibition; Q92905; Purified CSN, SCF-Nedd8-OG deneddylation, fluorescence polarization; inhibition, % at 12.5 µM; 0.38% of 360,000 active; AID 651999;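 active = pattern-corrected inhibition above about 35%, with an unprinted fluorescence ratio check between 0.5 and 1.5, limit read from the data, passing the limit was not always enough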;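 note: 0% = enzyme with substrate and 100% = substrate without enzyme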
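Assay system: purified human Csn5 enzyme expressed in HEK293T cells; Input: 0.24 nM Csn5 enzyme, final concentration; Reagent: 10 nM SCFSkp2-Nedd8OG; Compound dosing: 12.5 µM single point; Times: reaction 90 min, room temperature; Technique: fluorescence polarization readout.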
ATG4B inhibitor: blocks human ATG4B protease cleavage of LC3 substrate; AID 504462; 0.51% of 340,000 active; ATG4B cleavage of LC3-PLA2, NBD-HPC fluorescence, 1 h; inhibition, % at 8.33 µM; Q9Y4P1; in the data active = inhibition above about 40%
Target sequence (Q9Y4P1 whole entry, looked up): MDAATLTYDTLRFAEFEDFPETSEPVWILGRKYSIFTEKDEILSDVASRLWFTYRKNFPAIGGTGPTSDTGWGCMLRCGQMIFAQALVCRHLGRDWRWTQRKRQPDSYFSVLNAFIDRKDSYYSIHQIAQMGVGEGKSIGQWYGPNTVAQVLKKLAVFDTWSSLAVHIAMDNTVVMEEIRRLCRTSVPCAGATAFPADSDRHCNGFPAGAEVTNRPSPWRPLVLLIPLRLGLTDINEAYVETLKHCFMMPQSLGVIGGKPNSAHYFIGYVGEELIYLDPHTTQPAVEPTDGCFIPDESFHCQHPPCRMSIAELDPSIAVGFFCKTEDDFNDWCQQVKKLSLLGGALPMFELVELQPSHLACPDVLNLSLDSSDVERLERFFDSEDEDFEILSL
Numbers without * were called inactive; · = not tested or not shown. Hits are enriched below; roughly 3.1% of the tested compounds scored in any of these assays.

SMILES | UHRF1 MBD2 ctr | rCAG RNA binder | LEDGF integ inh | MBD2 DNA inh | CSN deneddyl inh | ATG4B inhibitor
CCN(CC)S(=O)(=O)c1ccc(N2CCOCC2)c(NC(=O)COc2ccccc2)c1 | -1.1 | 1.5 | 1.2 | 1.9 | 4.0 | 25.9
Cc1cc(CNC(=O)C(C)n2cc([N+](=O)[O-])cn2)c2ccccc2n1 (stereo unspecified) | 0.5 | -0.4 | -3.9 | 4.2 | -3.1 | 0.2
Fc1ccc(Nc2nnc(C(F)(F)F)s2)cc1Cl | 3.6 | -0.3 | 1.0 | 4.7 | -0.5 | 4.6
COC(=O)[C@]12CCCCC=C1N(Cc1ccc(OC)cc1)C(=O)[C@@H]2CC(=O)NCCc1ccccc1OC | -1.8 | 0.5 | 0.9 | -4.4 | · | ·
CCn1c(=O)c(C(=O)NNS(=O)(=O)c2ccc(Br)cc2)c(O)c2ccccc21 | 35.3* | 15.3 | -4.1 | 2.9 | -0.3 | 8.8
COc1cc2c(cc1OC)CN(c1nc(CN3CCCC3)nc3sc(C)c(C)c13)CC2 | 33.9* | 4.6 | -3.8 | 3.5 | 10.4 | 5.6
O=C(Nc1nc(-c2cc(Cl)sc2Cl)cs1)c1ccc(Br)s1 | 1.9 | 2.7 | 0.6 | 20.6* | 3.2 | 1.6
CC(C(=O)N1CCc2ccccc21)N(C)CC(=O)Nc1ccccc1Cl (stereo unspecified) | 33.0* | 1.8 | 1.0 | -1.5 | 1.5 | -0.8
N#C[C@@H]1N[C@H](CO)[C@@H]1c1ccccc1 | 2.9 | 4.7 | -3.3 | 5.0 | · | ·
Cc1cccc(C(=O)N[C@@H]2CC[C@@]34CCCN3C(=O)CCC[C@H]4[C@H]2C)c1 | 1.1 | · | -1.4 | 6.1 | · | ·
FC(F)(F)c1cc(CCN2C(=S)NC[C@@H]2CC2CCCCC2)cc(C(F)(F)F)c1 | 4.2 | 4.2 | 0.3 | 3.7 | 1.7 | -4.3
CCn1c(=O)cc(SCC(=O)NCCCN2CCN(c3ccc(F)cc3)CC2)c2ccccc21 | 21.4* | -7.5 | -1.4 | -2.2 | 5.4 | 0.6
CCOc1ccccc1NC(=O)/C(C#N)=C/c1c(C)nn(-c2ccc(F)cc2)c1Cl | 16.1 | 0.9 | 1.4 | 5.8 | 5.4 | 4.0
Cc1ccc2c(c1)-c1c(cnn1CC(=O)NCCc1cccc(F)c1)CO2 | -2.2 | 2.3 | -2.1 | 0.7 | · | ·
CCOc1cc(/C=C2\N=C3CCCCCN3C2=O)ccc1O | -5.8 | -23.8 | -6.4 | -6.4 | 58.4* | -0.4
O=C(NCc1ccccc1)C(c1cccc2ccccc12)n1c(=O)c(-c2ccco2)nc2ccccc21 (stereo unspecified) | -4.2 | 38.3* | 7.4 | -1.6 | 21.4 | ·
COCCNc1nc(SC)nc2sc3c(c12)CCN(C)C3 | 1.8 | 0.8 | -0.7 | 3.0 | 4.9 | 3.6
COC(=O)C12C=C3CC(c4ccc(C(F)(F)F)cc4)=C3C(=O)N1Cc1[nH]c3ccccc3c1C2 (stereo unspecified) | -2.7 | 13.2 | 2.6 | -6.3 | · | ·
COCOc1ccc(/C=C/C(=O)c2c(OCOC)cc(OCOC)c(CC=C(C)C)c2O)cc1OCOC | · | · | · | · | 0.1 | -13.4
CCCCNC(=O)C[C@H]1C[C@@]2(C(=O)OC)C(=C[C@H](C3CCCC3)O[C@@H]2C)N(Cc2ccco2)C1=O | -1.4 | -2.9 | 5.0 | -7.5 | · | ·
CSCCC(NC(=O)c1ccccc1)C(=O)OCC(=O)NCc1ccco1 (stereo unspecified) | 26.7* | 2.5 | 3.3 | -4.2 | 1.4 | -1.3
CC(C)NC(=O)c1c(CSc2ccccc2)noc1C(=O)NCc1ccccc1 | 22.2* | -8.4 | 0.8 | -2.1 | 0.0 | 9.7
COc1ccc(/C=C2\Oc3cc(OC(=O)N4CCOCC4)ccc3C2=O)c(OC)c1 | -4.6 | 6.9 | 0.0 | 0.6 | 44.0* | -13.0
CNS(=O)(=O)c1ccc2nc(NC(=O)/C=C/c3ccco3)sc2c1 | 0.5 | 19.1 | 3.9 | -7.2 | 56.1* | -8.9
O=C(O)c1ccccc1/C=N/Nc1ccc(S(=O)(=O)N2CCOCC2)cc1[N+](=O)[O-] | -4.4 | 6.7 | 1.8 | -3.3 | -3.6 | -4.4
SMILES | UHRF1 MBD2 ctr | rCAG RNA binder | LEDGF integ inh | MBD2 DNA inh | CSN deneddyl inh | ATG4B inhibitor
O=C(NN=C1CCN(Cc2ccccc2)CC1)C(O)c1ccccc1 (stereo unspecified) | 48.9* | -0.7 | 0.5 | -1.7 | 1.7 | -1.4
CC(C)c1cc(C(C)C)c(S(=O)(=O)N2CCC(C(=O)NCC3COCCO3)CC2)c(C(C)C)c1 (stereo unspecified) | -1.8 | 3.9 | -5.0 | 0.5 | · | ·
Cc1ccccc1NC(=O)CSc1ccsc1[N+](=O)[O-] | 19.7 | 15.2 | 5.4 | 5.8 | 35.0* | 21.6
COc1ccc(NC(=O)c2ccc(NC(=O)CN(C)CC(=O)Nc3c(C)cccc3C)cc2)cc1 | 21.6* | 9.0 | 1.2 | 0.0 | 3.2 | 8.3
COC(=O)[C@]12C[C@H](CC(=O)NCCCN3CCCC3=O)C(=O)N(Cc3ccco3)C1=C[C@H](C1CCCC1)O[C@@H]2C | -0.3 | 1.6 | -1.3 | 0.1 | · | ·
COC(=O)C1CN(C2CC2)CCS(=O)(=O)N1Cc1cn(Cc2ccc(C)cc2)nn1 (stereo unspecified) | 11.0 | 3.1 | 1.7 | -0.2 | · | ·

Assay outcomes as filed in PubChem.
